# In the library only some 1.7% were active in any assay of this set; here they are far more common.
# CAL PDZ FP-1 – CAL PDZ (human) peptide binding inhibition. Q9HD26. purified CAL PDZ, TMR-peptide fluorescence polarization, 1 h. inhibition, % at 24.9 µM. 300,000 tested, 0.92% active. AID 602252;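 active means mean inhibition of at least 30% with at least half of replicates also reaching 30%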;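 further: 0% = DMSO neutral control and 100% = excess unlabeled competitor peptide PRC23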
# PGC1a acetyl inh – modulators of PGC1a acetylation | U2OS PGC1a acetylation, AlphaScreen anti-acetyl-lysine; with virally co-expressed GCN5 acetyltransferase | inhibition, % at 15.6 µM | 350,000 tested, 0.17% active | AID 651687;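 active means every replicate shows inhibition of at least 40%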;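 further: 0% = neutral control wells and 100% = positive control wells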
# ARNT-TACC3 inh – disruptors of human ARNT/TACC3 interaction; AID 623870; inhibition, % at 9.99 µM; 390,000 tested, 0.66% active; AlphaScreen His-ARNT PAS-B/GST-TACC3 binding, luminescence; TACC3 fragment carries E629A point mutation; Q9Y6A5;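 active means mean inhibition of replicates at least 50% and at least half of replicates each reaching 50%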;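 further: 0% = complete ARNT plus TACC3 wells and 100% = ARNT alone without TACC3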
# miR-122 sensor – inhibitors of miR-122 in Huh7 cells; Huh7 miR-122 Renilla luciferase sensor, 48 h; neutral wells = 0, positive control = 100; 340,000 tested, 0.3% active; activation (reporter increase), % at 12.5 µM;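 active means mean replicate activation score at least 90 and every replicate individually at or above 90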;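 further: higher luciferase means less miR-122 activity so hits act as miR-122 inhibitors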
# CAL PDZ FP-2 – inhibitors of human CAL PDZ peptide binding. purified CAL PDZ, TMR-peptide fluorescence polarization, 1 h. inhibition, % at 20 µM. 330,000 tested, 0.02% active. AID 504414;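 active means highest replicate inhibition of at least 40%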;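 further: plate controls were DMSO neutral control wells for no effect and unlabeled competitor peptide control wells for full effect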
#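 Assay system – tagged CAL PDZ protein CerCALP, purified · Timing – 1 h at RT · Compound – single point, 20 µM · Measured by – fluorescence polarization from S- and P-plane intensities, G-factor corrected · Evaluation – inhibition from polarization loss · Probe or stimulus – TMR reporter peptide T*-PRC34 · Buffer or medium – pH 7.4 phosphate-saline buffer, reducing agent, detergent, IgG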
# CFTR F508del cor – CFTR F508del correction in bronchial cells; 350,000 tested, 0.36% active; activity (quench increase), % at 7.58 µM; CFBE cells, YFP halide quenching; stimulated with forskolin plus potentiator P3; % fluorescence drop versus neutral controls; AID 720511;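 active means mean added fluorescence quench of at least 8% versus neutral control, with both replicates also reaching 8%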;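 further: cells transiently co-express mutant CFTR-F508del with the halide-sensitive YFP; corrector assay measuring rescue of mutant channel to the surface after 24 h compound exposure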
# Numbers without * were called inactive; . = no result given; + = active, no number; ! = repeats disagree; [ ] = remark or other dose.
SMILES,CAL PDZ FP-1,PGC1a acetyl inh,ARNT-TACC3 inh,miR-122 sensor,CAL PDZ FP-2,CFTR F508del cor
COc1ccc(OC)c(NC(=O)CSc2ccc3ccccc3c2)c1,-3,-17,-6,2,-2,.
COC(=O)C(C(=O)OC)[C@@H]1C=C[C@H](C[N+](=O)[O-])N(C(C)=O)C1,-3,.,7,2,-1,4
CN(C)C(=O)C[C@@H]1C=C[C@H](NC(=O)C2CC2)[C@@H](CO)O1,.,-5,-1,.,.,1
C[C@@H]1CN([C@H](C)CO)S(=O)(=O)c2ccc(C3=CCCC3)cc2O[C@@H]1CN(C)C(=O)C1CC1,.,-12,.,0[16.7 µM],.,-3
C=CCN1C(=O)/C(=C/C=C2/N(CC)c3ccc(S(=O)(=O)N(C)C)cc3N2CC)SC1=S,-1,.,7,.,-1,11*
O=C(c1ccc2c(c1)N(Cc1ccc(F)cc1)CCS2)N1CCOCC1,4,0,8.5*,24,-2,1
C/C=C/c1ccc2c(c1)O[C@H](CN(C)C(=O)CN(C)C)[C@@H](C)CN([C@H](C)CO)S2(=O)=O,.,1,15,1[16.7 µM],.,-3
O=C(Nc1cccc([N+](=O)[O-])c1)c1ccc(N2CCCC2=O)cc1,69*,.,-4,.,0,0
Cc1ncc(CO)c(/C=N/NC(=O)c2cc3c(s2)CCCC3)c1O,-5,.,62*,.,-7,-3
O=C(C[C@@H]1CC[C@@H]2[C@H](COC[C@H](O)CN2CC2CCOCC2)O1)N1CCOCC1,.,6,.,-2[16.7 µM],.,-1
NS(=O)(=O)c1ccc(CNC(=S)NCc2ccc(F)cc2)cc1,39*,2,-5,-5,-1,4
Cc1ccccc1N1CCN(C(=O)C2CCC(=O)N(C3CCCC3)C2)CC1 (stereo unspecified),79*,4,-1,-8,0,-4
COc1ccc(-c2nnn(CC(=O)N(CCN3CCOCC3)C(C(=O)NC3CCCC3)c3ccco3)n2)cc1 (stereo unspecified),53*,.,0,.,-1,1
COCCN=c1scc(-c2ccccc2)n1/N=C/c1c[nH]c2ccccc12,1,.,27,.,-1,1
COc1cccc(CN(CC2CCCO2)S(=O)(=O)c2ccc(-n3cnnn3)c(OC)c2)c1 (stereo unspecified),1,.,-2,.,-2,1
O=C(Nc1ccccc1)N[C@@H]1CC[C@@H](CCn2cc(-c3ccccc3F)nn2)O[C@H]1CO,.,.,.,.,.,0
O=C(NCC1CCCO1)C(c1cccs1)N(Cc1ccccc1)C(=O)c1ccc(-c2ccccc2)[nH]1 (stereo unspecified),2,.,9,.,-1,.
Cc1cc(Cl)c(S(=O)(=O)Nc2ccc3c(c2)OCO3)cc1OCC(=O)NC1CCCCC1,-2,28,-6,94*,-1,.
O=C(COC(=O)Cc1c(F)cccc1Cl)NC(=O)c1ccccc1,50*,.,-2,1,-2,1
O=c1c2ccccc2oc2ccccc12,.,1,.,-4,.,2
O=c1c2c(-c3ccccc3)csc2nc2c3ccccc3c(NCCN3CCOCC3)nn12,-10,.,74*,.,-9,0
C/C=C/c1cnc2c(c1)C(=O)N([C@H](C)CO)C[C@H](C)[C@@H](CN(C)C(=O)Cc1ccccc1)O2,.,-1,-4,-10[16.7 µM],.,-2
COc1ccc(C)cc1C(=O)C1CC(C(=O)O)C(C)(C)C1C (stereo unspecified),-2,5,-5,-23,0,.
Cc1noc(C)c1NC(=O)N(C)C[C@@H]1Oc2c(NC(=O)CCCCCC(=O)Nc3ccccc3N)cccc2C(=O)N([C@@H](C)CO)C[C@H]1C,.,2,.,.,.,4
O=C1NCC2=C1C(c1ccc(Br)cc1)Nc1ccccc1N2 (stereo unspecified),-6,1,+,-5,-1,.
SMILES,CAL PDZ FP-1,PGC1a acetyl inh,ARNT-TACC3 inh,miR-122 sensor,CAL PDZ FP-2,CFTR F508del cor
Nc1nc(NC(=O)/C=C\C(=O)O)nn1-c1ccccc1,3,5,74*,.,.,1
COc1cc(S(=O)(=O)Nc2cccc3cn[nH]c23)c(OC)cc1Cl,95*,3,-1,20,-1,-1
CCOC(=O)CCn1c(=S)n(CCC(=O)OCC)c2ccccc21,55*,.,-3,.,1,-1
COc1ccc2c(=O)c3c(=O)n(Cc4ccco4)c(-c4ccco4)nc3oc2c1,-3,-30,6,-5,-5,.
CC1(C)CC(NC(=O)C2CCN(S(=O)(=O)c3ccc(Cl)c(C(F)(F)F)c3)CC2)CC(C)(C)N1,58*,1,.,-8,0,-2
COC(=O)CSc1nnc(CNS(=O)(=O)c2ccc(C)cc2)n1C,.,-5,-6,5,1,.
COC(=O)c1cccc(/C=N/NC(N)=S)c1O,.,-33,67*,2,-2,3
CCN1C(=O)CC(C(=O)NC)SC1=Nc1cc(Cl)c(O)c(Cl)c1 (stereo unspecified),0,.,23*,.,-1,.
O=c1[nH]c(CN2CCN(c3ccccc3O)CC2)nc2scc(-c3ccccc3Cl)c12,0,5,3,-12,-2,3
N#C[C@H]1[C@H](c2ccc(C#CC3CCCC3)cc2)[C@H](CO)N1C(=O)Cc1ccccn1,.,59*,.,.,.,0
CN(Cc1cccs1)C(=O)c1cccc(S(=O)(=O)N2CCCCCC2)c1,-2,.,.,.,0,31*
C[C@@H]1CN([C@H](C)CO)C(=O)Cc2cc(NC(=O)CCC(F)(F)F)ccc2O[C@@H]1CN(C)C(=O)Nc1cccc2ccccc12,.,-2,-3,2[16.7 µM],.,-1
NC(=S)NN=C1CCCCCCCCCC1,7,-9,33*,.,0,2
NC(=O)CNC(=O)c1cccc(Cl)c1,-5,3,+,-3,-1,-7
O=C(C1CCN(S(=O)(=O)c2cnc[nH]2)CC1)N1CCN(c2ccc([N+](=O)[O-])cc2)CC1,49*,-8,9,-4,-1,1
COc1ccc(OC)c(NC(=O)C2CC(C)=C(C)CC2C(=O)O)c1 (stereo unspecified),43*,8,7,2,0,.
C/C(CC(=O)Nc1ccccc1C(F)(F)F)=N\NC(=O)c1cnccn1,0,12,.,.,0,-1
CSc1nsc(SCC(=O)NCc2ccc(C)cc2)n1,71*,9,-4,-4,.,-5
CCOc1ccc(NC(=O)CSc2nnnn2-c2ccc(C(N)=O)cc2)cc1,66*,5,-50,.,.,0
C[C@@H]1CN([C@H](C)CO)C(=O)c2cc(NC(=O)C3CC3)ccc2O[C@@H]1CN(C)C(=O)Nc1ccc(F)cc1,.,-1,-4,7[16.7 µM],.,1
C/C(=N\Nc1ccc(C(F)(F)F)cn1)c1ccc(S(=O)(=O)NCc2ccco2)cc1,-2,.,-1,-12,-3,.
